Assay results as given in ChEMBL document CHEMBL1138270, “Antimycobacterial activities of novel 1-(cyclopropyl/tert-butyl/4-fluorophenyl)-1,4-dihydro- 6-nitro-4-oxo-7-(substituted secondary amino)-1,8-naphthyridine-3-carboxylic acid” (J Med Chem, 2007).
Values after ≈ are worked out from the molar mass of the structure shown.

Assays:
Vero = test: Cytotoxicity against Vero cells after 72 hrs by MTT assay; type: cell-based; settings: Chlorocebus sabaeus
Summary of the method: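 Vero cells were exposed to serially diluted compound up to 62.5 µg/mL for 72 h. Viability was read by cellular conversion of MTT to formazan (CellTiter 96 non-radioactive proliferation assay), and IC50 was derived.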

[1] = system: Mycobacterium tuberculosis; test: Antimycobacterial activity against Mycobacterium tuberculosis H37Rv by agar dilution method; type: functional
Summary of the method: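 MIC was determined by agar dilution, in duplicate.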

[2] = system: Mycolicibacterium smegmatis; test: Antimicrobial activity against Mycobacterium smegmatis by agar dilution method; type: functional
Summary of the method: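 Agar dilution against M. smegmatis ATCC 14468; MIC determined in duplicate.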

[3] = Inhibition of Mycobacterium smegmatis DNA gyrase supercoiling activity; design: species or system Mycolicibacterium smegmatis
Summary of the method: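 Gyrase purified from M. smegmatis was preincubated with compound in DMSO (5% DMSO in reaction). 400 ng relaxed pUC18 was added in 35 mM Tris-HCl pH 7.5, 5 mM MgCl2, 25 mM K-glutamate, 2 mM spermidine, 2 mM ATP, BSA, tRNA and 5% glycerol, 1 h at 37 °C. Samples were heat-inactivated, run on 1% agarose in TAE, and ethidium-stained; IC50 was derived.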

Mus musculus [4] = test: Phototoxicity in UV light irradiated Swiss Albino mouse assessed as ear thickness at 140 mg/kg, po; type: organism-based; design: dose 140 mg/kg, route oral; settings: in vivo
Summary of the method: (§1)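 Female Swiss albino mice (~2 months, 20-25 g) were fasted ≥18 h and given 140 mg/kg orally by gavage; controls received 0.5% Na-CMC vehicle at 10 mL/kg. UVA started right after dosing, 4 h (~18 J/cm2). Ear thickness was measured before dosing and at 4, ~24, 48, 72 and 96 h, reported as mean of left and right ears ± SEM.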

Mus musculus [5] = test: Phototoxicity in Swiss Albino mouse assessed as ear thickness at 140 mg/kg, po after 4 hrs of irradiation; type: organism-based; design: dose 140 mg/kg, route oral; settings: in vivo; summary of the method: as §1
Mus musculus [6] = test: Phototoxicity in Swiss Albino mouse assessed as ear thickness at 140 mg/kg, po after 24 hrs of irradiation; type: organism-based; design: dose 140 mg/kg, route oral; settings: in vivo; summary of the method: as §1
Mus musculus [7] = test: Phototoxicity in Swiss Albino mouse assessed as ear thickness at 140 mg/kg, po after 48 hrs of irradiation; type: organism-based; design: dose 140 mg/kg, route oral; settings: in vivo; summary of the method: as §1
Mus musculus [8] = test: Phototoxicity in Swiss Albino mouse assessed as ear thickness at 140 mg/kg, po after 72 hrs of irradiation; type: organism-based; design: dose 140 mg/kg, route oral; settings: in vivo; summary of the method: as §1
Mus musculus [9] = test: Phototoxicity in Swiss Albino mouse assessed as ear thickness at 140 mg/kg, po after 96 hrs of irradiation; type: organism-based; design: dose 140 mg/kg, route oral; settings: in vivo; summary of the method: as §1
Mus musculus [10] = test: Phototoxicity in UV light irradiated Swiss Albino mouse assessed ear erythema at 140 mg/kg, po; type: organism-based; design: dose 140 mg/kg, route oral; settings: in vivo
Mus musculus [11] = test: Phototoxicity in Swiss Albino mouse assessed as ear erythema at 140 mg/kg, po after 4 hrs of irradiation; type: organism-based; design: dose 140 mg/kg, route oral; settings: in vivo
Mus musculus [12] = test: Phototoxicity in Swiss Albino mouse assessed as ear erythema at 140 mg/kg, po after 24 hrs of irradiation; type: organism-based; design: dose 140 mg/kg, route oral; settings: in vivo
Mus musculus [13] = test: Phototoxicity in Swiss Albino mouse assessed as ear erythema at 140 mg/kg, po after 72 hrs of irradiation; type: organism-based; design: dose 140 mg/kg, route oral; settings: in vivo
Mus musculus [14] = test: Phototoxicity in Swiss Albino mouse assessed as ear erythema at 140 mg/kg, po after 96 hrs of irradiation; type: organism-based; design: dose 140 mg/kg, route oral; settings: in vivo

| SMILES | IC50 (Vero) [µM] | MIC [1] [µM] | MIC [2] [µM] | further results |
| --- | --- | --- | --- | --- |
| CN1CCN(c2nc3c(cc2[N+](=O)[O-])c(=O)c(C(=O)O)cn3C(C)(C)C)CC1c1ccccc1 (stereo unspecified) | > 134 | 0.84 (≈ 0.391 µg/mL) | 13.4 (≈ 6.25 µg/mL) |  |
| O=C(O)c1cn(C2CC2)c2nc(N3CCN(C(=O)C4COc5ccccc5O4)CC3)c([N+](=O)[O-])cc2c1=O (stereo unspecified) | 59.9 | 12 (≈ 6.25 µg/mL) | 6 (≈ 3.13 µg/mL) |  |
| COc1ccc(CC2C3=C(CCCC3)CCN2c2nc3c(cc2[N+](=O)[O-])c(=O)c(C(=O)O)cn3-c2ccc(F)cc2)cc1 (stereo unspecified) | < 53.5 | 10.7 (≈ 6.25 µg/mL) | 85.5 (≈ 50 µg/mL) |  |
| CC1CN(c2nc3c(cc2[N+](=O)[O-])c(=O)c(C(=O)O)cn3C2CC2)CC(C)O1 (stereo unspecified) | > 161 | 4.02 (≈ 1.56 µg/mL) | 32.2 (≈ 12.5 µg/mL) |  |
| CC1CN(c2nc3c(cc2[N+](=O)[O-])c(=O)c(C(=O)O)cn3C(C)(C)C)CC(C)O1 (stereo unspecified) | 159 | 7.74 (≈ 3.13 µg/mL) | 15.4 (≈ 6.25 µg/mL) |  |
| O=C(O)c1cn(-c2ccc(F)cc2)c2nc(N3CCC(N4CCCCC4)CC3)c([N+](=O)[O-])cc2c1=O | > 126 | 3.15 (≈ 1.56 µg/mL) | 25.2 (≈ 12.5 µg/mL) |  |
| CC(C)(C)n1cc(C(=O)O)c(=O)c2cc([N+](=O)[O-])c(N3CCN(C(=O)C4COc5ccccc5O4)CC3)nc21 (stereo unspecified) | 116 | 1.45 (≈ 0.779 µg/mL) | 5.82 (≈ 3.13 µg/mL) |  |
| O=C(O)c1cn(C2CC2)c2nc(N3CCN(C(=O)c4ccco4)CC3)c([N+](=O)[O-])cc2c1=O | 68.9 | 6.9 (≈ 3.13 µg/mL) | 27.6 (≈ 12.5 µg/mL) |  |
| CC(C)(C)NC(=O)C1c2ccccc2CCN1c1nc2c(cc1[N+](=O)[O-])c(=O)c(C(=O)O)cn2C(C)(C)C (stereo unspecified) | 120 | 2.99 (≈ 1.56 µg/mL) | 6 (≈ 3.13 µg/mL) |  |
| O=C(O)c1cn2c(n1)CN(c1nc3c(cc1[N+](=O)[O-])c(=O)c(C(=O)O)cn3C1CC1)CC2 | 142 | 3.54 (≈ 1.56 µg/mL) | 28.4 (≈ 12.5 µg/mL) |  |
| CC(C)(C)n1cc(C(=O)O)c(=O)c2cc([N+](=O)[O-])c(N3CCN(C(=O)c4ccco4)CC3)nc21 | 133 | 3.32 (≈ 1.56 µg/mL) | 6.67 (≈ 3.13 µg/mL) |  |
| O=C(O)c1cn(C2CC2)c2nc(N3CCN(Cc4ccc5c(c4)OCO5)CC3)c([N+](=O)[O-])cc2c1=O | 127 | 3.16 (≈ 1.56 µg/mL) | 25.3 (≈ 12.5 µg/mL) |  |
| CC(C)(C)n1cc(C(=O)O)c(=O)c2cc([N+](=O)[O-])c(N3CCn4cc(C(=O)O)nc4C3)nc21 | > 137 | 0.42 (≈ 0.192 µg/mL) | 6.86 (≈ 3.13 µg/mL) |  |
| COc1ccc(CC2C3=C(CCCC3)CCN2c2nc3c(cc2[N+](=O)[O-])c(=O)c(C(=O)O)cn3C2CC2)cc1 (stereo unspecified) | 118 | 5.89 (≈ 3.13 µg/mL) | 1.47 (≈ 0.78 µg/mL) | IC50 [3]: 56.5 µM; Activity (Mus musculus [4]): 0.33 mm; Activity (Mus musculus [5]): 0.34 mm; Activity (Mus musculus [6]): 0.34 mm; Activity (Mus musculus [7]): 0.38 mm; Activity (Mus musculus [8]): 0.36 mm; Activity (Mus musculus [9]): 0.33 mm; Activity (Mus musculus [10]): Non-toxic; Activity (Mus musculus [11]): Non-toxic; Activity (Mus musculus [12]): Non-toxic; Activity (Mus musculus [13]): Non-toxic; Activity (Mus musculus [14]): Non-toxic |
| COc1ccc(CC2C3=C(CCCC3)CCN2c2nc3c(cc2[N+](=O)[O-])c(=O)c(C(=O)O)cn3C(C)(C)C)cc1 (stereo unspecified) | > 114 | 5.73 (≈ 3.13 µg/mL) | 11.4 (≈ 6.25 µg/mL) |  |
| O=C(O)c1cn(C2CC2)c2nc(N3CCC(N4CCCCC4)CC3)c([N+](=O)[O-])cc2c1=O | > 142 | 7.09 (≈ 3.13 µg/mL) | 28.3 (≈ 12.5 µg/mL) |  |
| O=C(O)c1cn(-c2ccc(F)cc2)c2nc(N3CCN(C(=O)c4ccco4)CC3)c([N+](=O)[O-])cc2c1=O | 123 | 3.07 (≈ 1.56 µg/mL) | 24.6 (≈ 12.5 µg/mL) |  |
| O=C(O)c1cn(-c2ccc(F)cc2)c2nc(N3CCC(n4c(=O)[nH]c5cc(Cl)ccc54)CC3)c([N+](=O)[O-])cc2c1=O | 53.9 | 2.69 (≈ 1.56 µg/mL) | 10.8 (≈ 6.25 µg/mL) |  |
| CC(C)(C)NC(=O)C1c2ccccc2CCN1c1nc2c(cc1[N+](=O)[O-])c(=O)c(C(=O)O)cn2-c1ccc(F)cc1 (stereo unspecified) | 112 | 2.79 (≈ 1.56 µg/mL) | 11.2 (≈ 6.25 µg/mL) |  |
| CC(C)(C)n1cc(C(=O)O)c(=O)c2cc([N+](=O)[O-])c(N3CCC(O)(c4ccc(Cl)cc4)CC3)nc21 | 125 | 3.11 (≈ 1.56 µg/mL) | 24.9 (≈ 12.5 µg/mL) |  |
| O=C(O)c1cn(C2CC2)c2nc(N3CCC4(CC3)OCCO4)c([N+](=O)[O-])cc2c1=O | 150 | 7.52 (≈ 3.13 µg/mL) | 30 (≈ 12.5 µg/mL) |  |
| O=C(O)c1cn(C2CC2)c2cc(N3CCNCC3)c(F)cc2c1=O [CIPROFLOXACIN] |  |  |  | IC50 [3]: 15.1 µM |
